# ChEMBL document CHEMBL4406804, “Discovery of a Potent Steroidal Glucocorticoid Receptor Antagonist with Enhanced Selectivity against the Progesterone and Androgen Receptors (OP-3633)” (J Med Chem, 2019)
# How the values were obtained:
# [1] = Volume of distribution at steady state in dog at 0.5 mg/kg, iv; assay type: ADME, organism-based, Canis lupus familiaris; conditions: in vivo, read-out: Vdss
# CYP2C8 = target: T1, CYP2C8 (Homo sapiens, UniProt P10632); assay: Inhibition of CYP2C8 (unknown origin) at 10 uM using paclitaxel as substrate relative to control; assay type: ADME; conditions: probe paclitaxel
# T1 sequence (P10632 whole entry): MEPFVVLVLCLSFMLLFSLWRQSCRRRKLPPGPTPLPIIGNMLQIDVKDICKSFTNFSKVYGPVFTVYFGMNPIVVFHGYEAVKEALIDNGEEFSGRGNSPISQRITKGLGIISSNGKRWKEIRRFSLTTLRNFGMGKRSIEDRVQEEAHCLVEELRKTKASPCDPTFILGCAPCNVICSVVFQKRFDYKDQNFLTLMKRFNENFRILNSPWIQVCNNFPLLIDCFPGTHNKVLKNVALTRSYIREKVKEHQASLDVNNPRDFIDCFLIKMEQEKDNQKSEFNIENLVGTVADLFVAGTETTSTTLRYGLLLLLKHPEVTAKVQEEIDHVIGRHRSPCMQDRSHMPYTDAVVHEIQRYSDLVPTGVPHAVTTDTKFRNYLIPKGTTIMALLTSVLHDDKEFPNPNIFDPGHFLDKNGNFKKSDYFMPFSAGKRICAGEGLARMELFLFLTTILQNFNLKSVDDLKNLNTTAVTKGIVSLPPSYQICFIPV
# Mus musculus [2] = assay: (§1) In vivo antagonist activity at glucocorticoid receptor in tumor of human HCC1806 cells xenografted in hsd:athymic Nude-Foxn1nu mouse assessed as reduction in cortisol-stimulated FKBP5 mRNA expression at 150 mg/kg, po administered as single dose via gavage and measured at 6 hrs post cortisol addition by qRT-PCR analysis (reference value: 2.3 to 4); assay type: functional
# In short: (§2)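 HCC1806 TNBC xenograft tumors in mice. Cortisol 5 mg/kg given orally as a bolus to activate GR. The compound was given as a single oral gavage dose of 150 mg/kg, with vehicle controls. Tumors were collected 3 and 6 h after cortisol, and FKBP5 mRNA was measured by RT-qPCR relative to vehicle. n = 3 mice/group. One-way ANOVA with Dunnett's test versus vehicle.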
# Glucocorticoid receptor = target: T2, Glucocorticoid receptor (Homo sapiens, UniProt P04150); assay: Antagonist activity at human glucocorticoid receptor expressed in CHO-K1 cells assessed as inhibition of glucocorticoid receptor-dexamethasone coactivator protein-protein interaction incubated for 24 hrs by bioluminescence assay; assay type: cell-based
# T2 sequence (P04150 whole entry): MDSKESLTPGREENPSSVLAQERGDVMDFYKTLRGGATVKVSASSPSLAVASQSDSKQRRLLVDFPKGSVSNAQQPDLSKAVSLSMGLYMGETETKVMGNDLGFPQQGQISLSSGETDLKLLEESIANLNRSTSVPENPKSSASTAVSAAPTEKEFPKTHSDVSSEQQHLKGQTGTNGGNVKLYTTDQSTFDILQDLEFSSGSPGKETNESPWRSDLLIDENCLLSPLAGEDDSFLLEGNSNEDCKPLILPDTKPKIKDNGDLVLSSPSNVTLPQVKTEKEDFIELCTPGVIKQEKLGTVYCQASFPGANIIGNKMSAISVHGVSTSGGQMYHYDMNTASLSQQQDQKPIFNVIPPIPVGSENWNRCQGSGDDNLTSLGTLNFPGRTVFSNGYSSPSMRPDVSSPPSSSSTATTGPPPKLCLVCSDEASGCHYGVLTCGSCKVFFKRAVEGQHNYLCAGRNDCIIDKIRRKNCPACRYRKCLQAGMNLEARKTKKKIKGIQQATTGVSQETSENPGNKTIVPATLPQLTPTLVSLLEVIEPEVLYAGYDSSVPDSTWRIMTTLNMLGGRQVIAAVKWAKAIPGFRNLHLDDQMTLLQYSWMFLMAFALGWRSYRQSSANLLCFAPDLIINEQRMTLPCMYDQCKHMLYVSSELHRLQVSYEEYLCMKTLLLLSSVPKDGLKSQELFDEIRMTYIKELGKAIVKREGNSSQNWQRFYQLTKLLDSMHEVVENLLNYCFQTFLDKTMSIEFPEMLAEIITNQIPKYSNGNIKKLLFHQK
# Cytochrome P450 2C8 = target: T3, Cytochrome P450 2C8 (Homo sapiens, UniProt P10632); assay: Inhibition of CYP2C8 (unknown origin) using paclitaxel as substrate; assay type: ADME
# T3 sequence (P10632 whole entry): T1 sequence (P10632 whole entry)
# [3] = Toxicity in female rat assessed as effect on food consumption at 250 mg/kg/day, po administered once daily via gavage for 14 days; assay type: organism-based; conditions: in vivo, 336 h
# [4] = Toxicity in female rat assessed as effect on ovarian weight at 250 mg/kg/day, po administered once daily via gavage for 14 days; assay type: organism-based; conditions: in vivo, 336 h
# [5] = Toxicity in female rat assessed as effect on clinical observation at 250 mg/kg/day, po administered once daily via gavage for 14 days; assay type: organism-based; conditions: in vivo, 336 h
# [6] = Clearance in dog at 0.5 mg/kg, iv; assay type: ADME, organism-based, Canis lupus familiaris; conditions: in vivo
# Mus musculus [7] = assay: as §1, with “at 3” for “at 6”; assay type: functional; in short: as §2
# [8] = Half-life in mini-pig at 0.5 mg/kg, iv; assay type: ADME, organism-based, Sus scrofa domesticus; conditions: in vivo
# [9] = Solubility of compound in PBS at pH 7.4; assay type: physicochemical
smiles,measurement,setting,value
CC#C[C@]1(O)CC[C@H]2[C@@H]3CCC4=CC(=O)CC[C@]4(C)[C@H]3[C@@H](c3ccc(N(C)C)cc3)C[C@@]21C,Vd,[1],8.32 L/kg
same,inhibition at 10 µM,CYP2C8,58%
same,fold change (FC),Mus musculus [2],2.3
same,IC50,Glucocorticoid receptor,0.016 µM
same,IC50,Cytochrome P450 2C8,8 µM
same,Activity,[3],Non-Toxic
same,Activity,[4],Non-Toxic
same,Activity,[5],Non-Toxic
same,clearance,[6],10.2 mL/min/kg
same,fold change (FC),Mus musculus [7],2.8
same,half-life,[8],2.71 h
same,solubility,[9],20.6 µM
